The species named for test [1] is Cavia porcellus. The experiment in a line: Relaxation in guinea pig tracheal preparation relative to papaverine, range 162-589. It counts as functional. Particulars: Trachea, read-out: ED50 (the source's name).
For test [2], the target named is cAMP phosphodiesterase (Bos taurus). The experiment in a line: Inhibition of bovine heart cAMP-phosphodiesterase.
Test [3] deals with cAMP phosphodiesterase (Bos taurus). The experiment in a line: Ratio of Ki/Km for inhibition of bovine heart cAMP-phosphodiesterase.
For test [4], the species on record is Cavia porcellus. Kind of test: Relaxation in guinea pig tracheal preparation relative to papaverine, range 52.5-75.9. In kind it is functional. Particulars: Trachea, read-out: ED50 (the source's name).
For test [5], the species on record is Cavia porcellus. The experiment in a line: Relaxation in guinea pig tracheal preparation relative to papaverine, range 33.1-91.2. It counts as functional. The following applies: Trachea, read-out: ED50 (the source's name).
The target of test [6] is cAMP phosphodiesterase (Bos taurus). The experiment in a line: Inhibition of bovine heart cAMP-phosphodiesterase. The source holds these as a separate data set.
For test [7], the species on record is Cavia porcellus. The experiment in a line: Percentage relaxation of guinea pig tracheal preparation relative to papaverine at 98 uM. It counts as functional, Trachea. The gist of the method: (§1)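 Spiral trachea strips from female Hartley guinea pigs (300-500 g) were held in Krebs-Henseleit at 37 °C under 95% O2/5% CO2. Cumulative doses of the hydrochloride salt were given, then papaverine 10 μg/mL as the supramaximal reference. Relaxation at the stated concentration is given as % of papaverine maximum, with vehicle-corrected controls.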

The species entered for test [8] is Cavia porcellus. The experiment in a line: Relaxation in guinea pig tracheal preparation relative to papaverine. In kind it is functional. Particulars: Trachea, read-out: ED50 (the source's name).
Test [9] is filed under the species Cavia porcellus. Kind of test: Percentage relaxation of guinea pig tracheal preparation relative to papaverine at 20 uM. In kind it is functional, Trachea. The essentials:
as §1

Test [10] is filed under the species Cavia porcellus. Kind of test: Percentage relaxation of guinea pig tracheal preparation relative to papaverine at 70 uM. In kind it is functional, Trachea. The essentials: as §1
The species named for test [11] is Cavia porcellus. The experiment in a line: Percentage relaxation of guinea pig tracheal preparation relative to papaverine at 42 uM. In kind it is functional, Trachea. The gist of the method:
as §1

The species named for test [12] is Cavia porcellus. Kind of test: Percentage relaxation of guinea pig tracheal preparation relative to papaverine at 84 uM. It counts as functional, Trachea. The gist of the method:
as §1

For test [13], the species on record is Cavia porcellus. The experiment in a line: Relaxation in guinea pig tracheal preparation relative to papaverine, range 63.1-79.4. In kind it is functional. Particulars: Trachea, read-out: ED50 (the source's name).

Broadly, the IC50 is the concentration at which inhibition is half-maximal. Turning to `CCN(CC)c1nc(NCCc2ccccc2)nc2cc(OC)c(OC)cc12`, the EC50 in the test filed under Cavia porcellus [1] was 234 µM. The IC50 in test [2] was determined as 87 µM. In test [3], the Ratio amounted to 0.054.

The compound `CCN(CC)c1nc(NCC(O)c2ccc(O)c(CO)c2)c2cc(OC)c(OC)cc2n1.Cl` (stereo not drawn) came in with an IC50 in [2] of 428 µM. The Ratio in test [3] was found to be 0.81. In addition, in the test listed under Cavia porcellus [4], the EC50 was 63.1 µM.

On to `CCN(CC)c1nc(NCC(O)c2ccccc2)nc2cc(OC)c(OC)cc12` (stereo not drawn), for which, in the test filed under Cavia porcellus [5], the EC50 was determined as 49 µM. For the same compound, in test [3], the Ratio amounted to 1.88. In addition, in test [6], the IC50 turned out to be 328 µM.

On to `CCN(CC)c1nc(NCC(O)c2ccccc2)c2cc(OC)c(OC)cc2n1` (stereo not drawn), for which the IC50 in [2] came out at 350 µM. The Ratio in test [3] turned out to be 0.64. In the test filed under Cavia porcellus [7], the Max relaxation is reported as 46%.

`CCN(CC)c1nc(NCC(O)c2cc(O)cc(O)c2)nc2cc(OC)c(OC)cc12.Cl` (stereo not drawn): the Ratio in test [3] came out at 0.43. The compound further gave an IC50 in test [6] of 432 µM. Moreover, in the test filed under Cavia porcellus [8], the EC50 was 26.9 µM.

In turn, `CCN(CC)c1nc(NCC(O)c2cccc(O)c2)c2cc(OC)c(OC)cc2n1.Cl` (stereo not drawn) displayed a Max relaxation in the test listed under Cavia porcellus [9] of 28%. The IC50 in [2] is 610 µM. For the same compound, the Ratio in test [3] was 0.73.

In the case of `CCN(CC)c1nc(NCCc2ccccc2)c2cc(OC)c(OC)cc2n1`, the Ratio in [3] is 0.107. In test [6], this compound gave an IC50 of 16 µM. In the test listed under Cavia porcellus [10], this compound yielded a Max relaxation of 29%.

Compound `CCN(CC)c1nc(NCC(O)c2ccc(O)c(CO)c2)nc2cc(OC)c(OC)cc12.Cl` (stereo not drawn) registered a Max relaxation in the test filed under Cavia porcellus [11] of 36%. Moreover, the Ratio in [3] came to 0.69. For the same compound, the IC50 in test [6] is 339 µM.

`CCN(CC)c1nc(NCC(O)c2cccc(O)c2)nc2cc(OC)c(OC)cc12` (stereo not drawn) yielded a Max relaxation in the test listed under Cavia porcellus [12] of 11.5%. In addition, the Ratio in test [3] turned out to be 1.15. Also, in test [6], the IC50 was found to be 295 µM.

Turning to `Cn1c(=O)c2nc[nH]c2n(C)c1=O` [THEOPHYLLINE], the EC50 in the test listed under Cavia porcellus [13] is 70.8 µM.

The values are drawn from ChEMBL document CHEMBL1123059, “2-(beta-Arylethylamino)- and 4-(beta-arylethylamino)quinazolines as phosphodiesterase inhibitors” (J Med Chem, 1985).
